Experimental data reported in ChEMBL document CHEMBL1955790, “One pot synthesis and anticancer activity of dimeric phloroglucinols” (Bioorg Med Chem Lett, 2012).
pIC50: −log10 of the molar value.

How the values were obtained:
ACHN [1] = assay: Growth inhibition of human ACHN cells at 10 uM after 48 hrs by WST-8 assay; assay type: functional; settings: read-out: GI
Summary of the method: (§1)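 ATCC cells kept in DMEM with 10% FBS and antibiotics at 37 °C, 5% CO2. Seeded 5×10^3/well, incubated overnight, then treated with compound for 48 h against a DMSO vehicle control (≤0.1%). CCK-8 (WST-8) reduction by live-cell dehydrogenases read at 450 nm (corrected 650 nm) after 4 h at 37 °C. Viable cells expressed as % of the DMSO control.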

PANC-1 [2] = assay: Growth inhibition of human PANC1 cells at 10 uM after 48 hrs by WST-8 assay; assay type: functional; settings: PANC-1, 48 h, read-out: GI; summary of the method: as §1
Calu-1 [3] = assay: Growth inhibition of human Calu1 cells at 10 uM after 48 hrs by WST-8 assay; assay type: functional; settings: Calu-1, 48 h, read-out: GI; summary of the method: as §1
NCI-H460 [4] = assay: Growth inhibition of human NCI-H460 cells at 10 uM after 48 hrs by WST-8 assay; assay type: functional; settings: NCI-H460, 48 h, read-out: GI; summary of the method: as §1
HCT-116 [5] = assay: Growth inhibition of human HCT116 cells at 10 uM after 48 hrs by WST-8 assay; assay type: functional; settings: HCT-116, 48 h, read-out: GI; summary of the method: as §1
Calu-1 [6] = assay: Cytotoxicity against human Calu1 cells after 48 hrs by WST-8 assay; assay type: functional, cell-based; settings: Calu-1, 48 h
Summary of the method: (§2)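 ATCC cells kept in DMEM with 10% FBS, penicillin/streptomycin at 37 °C, 5% CO2. Seeded 5×10^3/well and left overnight, then exposed to a range of concentrations with DMSO vehicle (≤0.1%) as control. After 48 h, CCK-8 (WST-8) was added for 4 h at 37 °C and A450 read, corrected to 650 nm. Viability is % of DMSO control. IC50 was taken from log cytotoxicity curves.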

NCI-H460 [7] = assay: Cytotoxicity against human NCI-H460 cells after 48 hrs by WST-8 assay; assay type: functional, cell-based; settings: NCI-H460, 48 h; summary of the method: as §2
HCT-116 [8] = assay: Cytotoxicity against human HCT116 cells after 48 hrs by WST-8 assay; assay type: functional, cell-based; settings: HCT-116, 48 h; summary of the method: as §2
MCF-10A = assay: Cytotoxicity against human MCF10A cells after 48 hrs by WST-8 assay; assay type: cell-based; summary of the method: as §2
ACHN [9] = assay: Cytotoxicity against human ACHN cells after 48 hrs by WST-8 assay; assay type: functional, cell-based; summary of the method: as §2
PANC-1 [10] = assay: Cytotoxicity against human PANC1 cells after 48 hrs by WST-8 assay; assay type: functional, cell-based; settings: PANC-1, 48 h; summary of the method: as §2

SMILES | inhibition of growth at 10 µM (ACHN [1]) [%] | inhibition of growth at 10 µM (PANC-1 [2]) [%] | inhibition of growth at 10 µM (Calu-1 [3]) [%] | inhibition of growth at 10 µM (NCI-H460 [4]) [%] | inhibition of growth at 10 µM (HCT-116 [5]) [%] | pIC50 (Calu-1 [6]) | pIC50 (NCI-H460 [7]) | pIC50 (HCT-116 [8]) | pIC50 (MCF-10A) | pIC50 (ACHN [9]) | pIC50 (PANC-1 [10])
CC(=O)c1c(O)c(C(C)=O)c(O)c(C(C)c2c(O)c(C(C)=O)c(O)c(C(C)=O)c2O)c1O | 19 | 0 | 38 | 0 | 3 | – | – | – | – | – | –
CC(C)CC(=O)c1c(O)c(C(=O)CC(C)C)c(O)c(C(C)c2c(O)c(C(=O)CC(C)C)c(O)c(C(=O)CC(C)C)c2O)c1O | 11 | 0 | 12 | 12 | 25 | – | – | – | – | – | –
CCC(c1c(O)c(C(=O)CC(C)C)c(O)c(C(=O)CC(C)C)c1O)c1c(O)c(C(=O)CC(C)C)c(O)c(C(=O)CC(C)C)c1O | 0 | 0 | 10 | 10 | 22 | – | – | – | – | – | –
CC(C)CC(=O)c1c(O)c(C(=O)CC(C)C)c(O)c(C(c2c(O)c(C(=O)CC(C)C)c(O)c(C(=O)CC(C)C)c2O)C2CCCCC2)c1O | 14 | 0 | 18 | 29 | 0 | – | – | – | – | – | –
CC(=O)c1c(O)c(C(C)=O)c(O)c(C(c2ccccc2)c2c(O)c(C(C)=O)c(O)c(C(C)=O)c2O)c1O | 29 | 0 | 47 | 29 | 0 | – | – | – | – | – | –
CC(=O)c1c(O)c(C(C)=O)c(O)c(C(c2cccs2)c2c(O)c(C(C)=O)c(O)c(C(C)=O)c2O)c1O | 57 | 64 | 0 | 54 | 55 | 5.01 | 5.05 | 5.00 | < 4.52 | 5.04 | 5.03
CC(C)CC(=O)c1c(O)c(C(=O)CC(C)C)c(O)c(C(c2cccs2)c2c(O)c(C(=O)CC(C)C)c(O)c(C(=O)CC(C)C)c2O)c1O | 50 | 60 | 62 | 54 | 57 | 5.05 | 5.04 | 5.05 | < 4.52 | < 5.00 | 5.07
CC(=O)c1c(O)c(C(C)=O)c(O)c(C(c2ccccn2)c2c(O)c(C(C)=O)c(O)c(C(C)=O)c2O)c1O | 12 | 0 | 24 | 0 | 11 | – | – | – | – | – | –
CC(C)CC(=O)c1c(O)c(C(=O)CC(C)C)c(O)c(C(c2ccc(C(F)(F)F)cc2C(F)(F)F)c2c(O)c(C(=O)CC(C)C)c(O)c(C(=O)CC(C)C)c2O)c1O | 57 | 60 | 65 | 64 | 61 | 5.07 | 5.07 | 5.04 | 4.56 | 5.06 | 5.08
CC(C)CC(=O)c1c(O)c(C(=O)CC(C)C)c(O)c(C(c2ccc(-c3ccccc3)cc2)c2c(O)c(C(=O)CC(C)C)c(O)c(C(=O)CC(C)C)c2O)c1O | 59 | 54 | 52 | 54 | 55 | 5.10 | 5.08 | 5.07 | < 4.58 | 5.05 | 5.04
CC(C)CC(=O)c1c(O)c(C(=O)CC(C)C)c(O)c(C(c2cc3ccccc3o2)c2c(O)c(C(=O)CC(C)C)c(O)c(C(=O)CC(C)C)c2O)c1O | 7 | 0 | 56 | 37 | 20 | – | – | – | – | – | –
CC(C)CC(=O)c1c(O)c(C(=O)CC(C)C)c(O)c(C(c2ccc3c(c2)Cc2ccccc2-3)c2c(O)c(C(=O)CC(C)C)c(O)c(C(=O)CC(C)C)c2O)c1O | 17 | 18 | 0 | 15 | 0 | – | – | – | – | – | –
CC(C)CC(=O)c1c(O)c(C(=O)CC(C)C)c(O)c(C(c2ncc[nH]2)c2c(O)c(C(=O)CC(C)C)c(O)c(C(=O)CC(C)C)c2O)c1O | 0 | 0 | 11 | 15 | 0 | – | – | – | – | – | –
CC(C)CC(=O)c1c(O)c(C(=O)CC(C)C)c(O)c(C(c2c(O)c(C(=O)CC(C)C)c(O)c(C(=O)CC(C)C)c2O)c2cccc3ccccc23)c1O | 6 | 17 | 15 | 26 | 0 | – | – | – | – | – | –
CC(C)CC(=O)c1c(O)c(C=O)c(O)c(C(c2ccncc2)c2c(O)c(C=O)c(O)c(C(=O)CC(C)C)c2O)c1O | 21 | 5 | 17 | 0 | 0 | – | – | – | – | – | –
CC(C)CC(=O)c1c(O)c(C=O)c(O)c(C(c2ncc[nH]2)c2c(O)c(C=O)c(O)c(C(=O)CC(C)C)c2O)c1O | 38 | 0 | 0 | 22 | 18 | – | – | – | – | – | –
CC(C)CC(=O)c1c(O)c(C=O)c(O)c(C(c2cc3ccccc3o2)c2c(O)c(C=O)c(O)c(C(=O)CC(C)C)c2O)c1O | 6 | 0 | 2 | 5 | 11 | – | – | – | – | – | –
CC(C)CC(=O)c1c(O)c(C=O)c(O)c(C(c2ccc(C(F)(F)F)cc2C(F)(F)F)c2c(O)c(C=O)c(O)c(C(=O)CC(C)C)c2O)c1O | 0 | 0 | 6 | 5 | 14 | – | – | – | – | – | –
CC(C)CC(=O)c1c(O)c(C=O)c(O)c(C(c2ccc(OCc3ccccc3)cc2)c2c(O)c(C=O)c(O)c(C(=O)CC(C)C)c2O)c1O | 44 | 6 | 30 | 49 | 48 | – | – | – | – | – | –
CC(C)CC(=O)c1c(O)c(C=O)c(O)c(C(c2ccc(-c3ccccc3)cc2)c2c(O)c(C=O)c(O)c(C(=O)CC(C)C)c2O)c1O | 0 | 0 | 0 | 28 | 5 | – | – | – | – | – | –
CC(C)CC(=O)c1c(O)cc(O)c(C=O)c1O | 52 | 50 | 59 | 58 | 57 | 5.04 | 5.03 | 5.01 | < 4.56 | 5.05 | 5.07
CC(=O)c1c(O)cc(O)c(C(C)=O)c1O | 44 | 0 | 0 | 25 | 0 | – | – | – | – | – | –
CC(C)CC(=O)c1c(O)cc(O)c(C(=O)CC(C)C)c1O | 30 | 0 | 0 | 46 | 55 | – | – | – | – | – | –
CC(C)CC(=O)c1c(O)c(Cc2c(O)c(C(=O)CC(C)C)c(O)c(C(=O)CC(C)C)c2O)c(O)c(C(=O)CC(C)C)c1O | 35 | 0 | 7 | 3 | 1 | – | – | – | – | – | –
CC(=O)c1c(O)c(Cc2c(O)c(C(C)=O)c(O)c(C(C)=O)c2O)c(O)c(C(C)=O)c1O | 46 | 22 | 39 | 0 | 8 | – | – | – | – | – | –
CC(C)C(=O)c1c(O)c(Cc2c(O)c(C(=O)C(C)C)c(O)c(C(=O)C(C)C)c2O)c(O)c(C(=O)C(C)C)c1O | 30 | 12 | 16 | 25 | 6 | – | – | – | – | – | –
CC(C)CC(=O)c1c(O)c(C=O)c(O)c(Cc2c(O)c(C=O)c(O)c(C(=O)CC(C)C)c2O)c1O | 35 | 15 | 29 | 0 | 9 | – | – | – | – | – | –
CC(C)C(=O)c1c(O)cc(O)c(C(=O)C(C)C)c1O | 33 | 0 | 15 | 22 | 0 | – | – | – | – | – | –
